Assay results pooled from the literature.

Compound | assay | test system | conditions | Tmax
O=C(c1cc2cc(F)ccc2[nH]1)c1c[nH]c2c(F)cccc12 | – | female mouse, plasma | intraperitoneal, 6 mg/kg | ~15 min
CC1(C)CC[C@]2(C(=O)O)CC[C@]3(C)C(=CC[C@@H]4[C@@]5(C)C[C@@H](O)[C@H](OC(=O)/C=C/c6ccc(O)cc6)C(C)(C)[C@@H]5CC[C@]43C)[C@@H]2C1 (relative stereo) | – | mouse, plasma | intraperitoneal, 85 µmol/kg, single dose | 30 min
CS(=O)(=O)CCNCc1ccc(-c2ccc3ncnc(Nc4ccc(OCc5cccc(F)c5)c(Cl)c4)c3c2)o1 | – | nude mouse, plasma | oral, 50 mg/kg, single dose | 60 min
CNCCN(C)c1cc(C#N)cc(CCc2cc(C)cc(N)n2)c1 | – | male BALB/c mouse, plasma | oral, 10 mg/kg | 15 min
CC(C)(C)c1ccc(O)c(CN(Cc2cc(C(C)(C)C)ccc2O)C2CCC(NC(N)=O)CC2)c1 (stereo not shown) | – | male C57BL/6 mouse, plasma | intraperitoneal, 25 mg/kg, single dose | 15 min
Cc1noc([C@H](Cc2c[nH]cn2)NC(=O)CN(CCCc2ccccc2)CC(=O)O)n1 | – | male C57BL/6 mouse, plasma | intraperitoneal, 30 mg/kg | 10 min
O=S(=O)(c1ccc(-c2ccc3nccc(Nc4ccncn4)c3c2)cc1)N1CCOCC1 | – | female BALB/c mouse, plasma | intraperitoneal, 10 mg/kg | 15 min
c1ccc(-c2nc(N3CCC(c4ccccn4)C3)c3ccccc3n2)nc1 (stereo not shown) | – | female BALB/c mouse, plasma | oral, 50 mg/kg | 78 min
OC[C@H]1O[C@@H](c2ccc(Cl)c(Cc3ccc(O[C@H]4CCOC4)cc3)c2)[C@H](O)[C@@H](O)[C@@H]1O | – | CD-1 mouse, plasma | intravenous, 5 mg/kg | 4.8 min
COc1nc(-c2cc(C)c(N[C@@H](C)c3ccc(F)cc3)nn2)ccc1-n1cnc(C)c1 | – | male CD-1 mouse, plasma | oral, 5 mg/kg, single dose | 60 min
COc1cc(OC)c2nccc(N3CCc4c(cc(Cn5ccnc5)cc4-c4cn(C)nc4C(F)(F)F)C3=O)c2c1 | – | male CD-1 mouse, plasma | oral, 50 mg/kg | 42 min
CN1C(=O)c2ccccc2[S@+]([O-])c2ccc(C(=O)NCCc3cccs3)cc21 | – | male C57BL/6 mouse, plasma | intraperitoneal, 30 mg/kg, single dose | 15 min
COc1nc(-c2cc(C)c(N[C@@H](C)c3c(F)cc(F)cc3F)nn2)ccc1-n1cnc(C)c1 | – | male CD-1 mouse, plasma | intravenous, 1 mg/kg, single dose | 4.98 min
CC(C)(C)c1cc(NC(=O)Nc2ccc(Oc3ccnc4[nH]c(=O)cnc34)cc2F)n(-c2ccccc2)n1 | – | BALB/c mouse, plasma | oral, 10 mg/kg | 30 min
Cc1ccc2cncc(N3CCc4c(cc(Cn5ccnc5)cc4-c4cn(C)nc4C(F)(F)F)C3=O)c2c1 | – | male CD-1 mouse, plasma | oral, 10 mg/kg | 18 min
CN1CCC[C@H](CN2c3ccccc3Sc3ccccc32)C1.O=C(O)CCC(=O)O | – | mouse, plasma | oral, 64 mg/kg, single dose | 120 min
NC[C@@H]1O[C@H](O[C@H]2[C@@H](O)[C@H](O[C@@H]3[C@@H](O)[C@H](N)C[C@H](N)[C@H]3O[C@H]3O[C@H](CO)[C@@H](O)[C@H](O)[C@H]3N)O[C@@H]2CO)[C@H](N)[C@@H](O)[C@@H]1O | – | male BALB/c mouse, plasma | oral, 500 mg/kg | 60 min
Cc1cc(C)cc(NC(=O)c2cnn(-c3ccc(C(C)C)cc3)c2C2CCNCC2)c1 | – | SCID mouse, plasma | oral, 50 mg/kg, single dose | ~300 min
C=CC(=O)N1CC2CC(n3nc(-c4ccc(C(=O)Nc5ccccn5)cc4)c4c(N)ncnc43)CC2C1 (stereo not shown) | – | SCID mouse, plasma | oral, 0.2 mg/kg | 15 min
Cc1cc(NC(=O)c2cccc3cc(-c4cccc5[nH]nc(N)c45)ccc23)ccc1F | – | male CD-1 mouse, brain | oral, 10 mg/kg | 120 min

Compound | assay | test system | conditions | Tmax
COc1nc(-c2cc(C)c(N[C@@H](C)c3cc(F)cc(F)c3)nn2)ccc1-n1cnc(C)c1 | – | male CD-1 mouse, plasma | intravenous, 1 mg/kg, single dose | 4.98 min
COc1cc(/C=C/C(=O)CC(=O)/C=C/c2ccc(O)c(OC)c2)ccc1O | HPLC | Swiss mouse, plasma | oral, 2 g/kg | 120 min
CC(C)c1cnn2c(NCc3ccccc3)cc(NC[C@H]3CCNC[C@@H]3O)nc12 | – | male CD-1 mouse, plasma | oral | 120 min
COc1ccc2c3c1O[C@H]1C[C@@H](OC(=O)c4ccccc4)C=C[C@@]31CCN(C)C2 | – | mouse, brain | intravenous, 3 mg/kg | 3 min
Cc1ccc(NC(=O)c2ccc(CN3CCN(C)CC3)cc2)cc1Nc1nccc(-c2cncc(-c3oncc3C)c2)n1 | – | male C57BL/6 mouse, plasma | oral, 100 mg/kg/day | 240 min
COc1ccc(C[C@@H](C(=O)NO)n2cc(CNS(=O)(=O)c3ccc(-c4ccccc4)s3)nn2)cc1 | – | female CD-1 mouse, plasma | intraperitoneal, 50 mg/kg | 20 min
CC(C)NC(=O)COc1cccc(-c2nc(Nc3ccc4[nH]ncc4c3)c3ccccc3n2)c1 | – | male C57BL/6 mouse, plasma | oral, 100 mg/kg | ≤ 120 min
CCc1ccc(Cc2cc([C@@H]3O[C@H](CO)[C@@H](O)[C@H](O)[C@H]3O)cc3c2CCC3)cc1 | – | male C57BL/6 mouse, plasma | oral, 1 mg/kg | 30 min
CSc1cc(Oc2ccnc3[nH]c(=O)cnc23)ccc1NC(=O)Nc1cc(C(C)(C)C)nn1-c1ccccc1 | – | BALB/c mouse, plasma | intravenous, 2 mg/kg | 60 min
CNC(=O)c1cc(Oc2ccc(NC(=O)Nc3ccc(Cl)c(C(F)(F)F)c3)c(F)c2)ccn1 | – | male mouse, plasma | oral, 10 mg/kg, single dose | 162 min
CC(C)Oc1c(NC(=O)c2ccc(NC(=O)[C@H](CC(N)=O)NC(=O)c3ccc(NC(=O)c4ccc(C#N)cc4)cc3)cc2)ccc(C(=O)Nc2ccc(C(=O)O)cc2)c1O | – | male CD-1 mouse, plasma | subcutaneous, 5 mg/kg, single dose | 100 min
Cc1cc(Nc2ccc(S(F)(F)(F)(F)F)cc2)n2ncnc2n1 | – | male Swiss mouse, plasma | oral, 100 mg/kg, single dose | 120 min
CCc1cc(OC)c2nccc(N3CCc4c(cc(Cn5ccnc5)cc4-c4cn(C)nc4C(F)(F)F)C3=O)c2c1 | – | male CD-1 mouse, plasma | oral, 150 mg/kg | 30 min
COc1ccc(C(O)COc2ccc(-c3csc(-c4ccc(OCC(O)c5ccc(OC)c(OC)c5)cc4)n3)cc2)cc1OC (stereo not shown) | – | C57BL/6 mouse, plasma | oral, 75 mg/kg | 60 min
CCc1cc(C(=O)NC)c2nccc(N3CCc4c(cc(Cn5ccnc5)cc4-c4cn(C)nc4C(F)(F)F)C3=O)c2c1 | – | male CD-1 mouse, plasma | oral, 50 mg/kg | 48 min
COC(=O)CN(CCCc1ccccc1)CC(=O)N[C@@H](Cc1c[nH]cn1)c1nc(C)no1 | – | male C57BL/6 mouse, plasma | intraperitoneal, 30 mg/kg | 10 min
COc1ccc2nccc(N3CCc4c(cc(Cn5ccnc5)cc4-c4cn(C)nc4C(F)(F)F)C3=O)c2c1 | – | male CD-1 mouse, plasma | oral, 50 mg/kg | 78 min
Cc1cc(Nc2ccc3ccccc3c2)n2ncnc2n1 | – | male Swiss mouse, plasma | oral, 50 mg/kg, single dose | 30 min
CC=Cc1ccc(O)c(OC)c1 | – | mouse, plasma | intranasal, 100 mg/kg | 5 min
Cc1ncsc1-c1ccc(CNC(=O)[C@@H]2C[C@@H](O)CN2C(=O)[C@@H](NC(=O)CCCCCCCCCCCC(=O)NCCCCC#Cc2cccc(-c3nn(-c4nc(C(=O)O)cs4)c(CC4CC4)c3Cc3ccc(S(N)(=O)=O)cc3)c2)C(C)(C)C)cc1 | – | male Swiss mouse, plasma | intraperitoneal, 5 mg/kg, single dose | 480 min
